These results are taken from ChEMBL document CHEMBL3853307, “Anti-inflammatory Effect of Methyl Gallate on Experimental Arthritis: Inhibition of Neutrophil Recruitment, Production of Inflammatory Mediators, and Activation of Macrophages” (J Nat Prod, 2016).

Activity calls are given as the source filed them. The calls are words filed in the database; no cut-off is given here.

Assay [1] deals with Mus musculus. Briefly: Antiinflammatory activity in C57BL/6 mouse assessed as inhibition of zymosan-induced knee joint edema formation at 10 mg/kg, ip administered 1 hr prior to zymosan challenge measured at 6 hrs relative to control. The settings on record: C57BL/6, Knee joint. It counts as functional. The essentials:
(§1)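 Male C57BL/6 mice, fasted overnight, dosed orally (vehicle saline/water, 200 μL) or i.p. 1 h before zymosan (500 μg in 25 μL saline, i.a., left knee). Knee swelling measured as change in transverse diameter from basal by digital caliper (mm). Synovial washes (PBS/EDTA) counted on a particle counter; differentials from May-Grünwald-Giemsa cytospins, cells ×10^5/cavity. Sampled at 6 and/or 24 h; seven mice/group.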

Assay [2] concerns Mus musculus. Briefly: Antiinflammatory activity in C57BL/6 mouse assessed as inhibition of zymosan-induced knee joint edema formation at 10 mg/kg, ip administered 1 hr prior to zymosan challenge measured at 24 hrs relative to control. Type of assay: functional. Particulars: C57BL/6, Knee joint. In a few lines:
as §1

The test system of assay [3] is Mus musculus. Briefly: Antiinflammatory activity in C57BL/6 mouse assessed as inhibition of zymosan-induced total leukocyte accumulation in articular cavity at 10 mg/kg, ip administered 1 hr prior to zymosan challenge measured at 6 to 24 hrs. It counts as functional, organism-based. In a few lines:
as §1

Assay [4] concerns Mus musculus. Briefly: Antiinflammatory activity in C57BL/6 mouse assessed as inhibition of zymosan-induced neutrophil migration in articular cavity at 10 mg/kg, ip administered 1 hr prior to zymosan challenge measured at 6 to 24 hrs. It counts as functional, organism-based. The essentials: as §1
Assay [5] deals with Mus musculus. Briefly: Antiinflammatory activity in C57BL/6 mouse assessed as inhibition of zymosan-induced mononuclear cells migration in articular cavity at 10 mg/kg, ip administered 1 hr prior to zymosan challenge measured at 6 to 24 hrs. It counts as functional, organism-based. The essentials:
as §1

The subject of assay [6] is Mus musculus. Briefly: Antiinflammatory activity in C57BL/6 mouse assessed as inhibition of zymosan-induced synovial hyperplasia at 10 mg/kg, ip administered 1 hr prior to zymosan challenge measured at 6 to 24 hrs by hematoxylin and eosin staining-based optical microscopy. Type of assay: functional, organism-based. The essentials: (§2)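 Mice dosed orally or i.p. 1 h before i.a. zymosan (500 μg/cavity) or saline. Whole knees taken at 6 and 24 h from six mice, fixed in 10% formalin 48 h, decalcified in 10% EDTA/PBS 1−2 weeks, paraffin-embedded. 5 μm sections H&E-stained and examined by light microscopy. Parameter scores summed into an arthritis index; means ± SEM, two experiments.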

In assay [7] the test system is Mus musculus. Briefly: Antiinflammatory activity in C57BL/6 mouse assessed as inhibition of zymosan-induced infiltration of inflammatory cells into synovial tissue at 10 mg/kg, ip administered 1 hr prior to zymosan challenge measured at 6 to 24 hrs by hematoxylin and eosin staining-based optical microscopy. Type of assay: functional, organism-based. In a few lines:
as §2

The test system of assay [8] is Mus musculus. Briefly: Antiinflammatory activity in C57BL/6 mouse assessed as inhibition of zymosan-induced bleeding in synovial tissue at 10 mg/kg, ip administered 1 hr prior to zymosan challenge measured at 6 to 24 hrs by hematoxylin and eosin staining-based optical microscopy. Type of assay: functional, organism-based. In a few lines:
as §2

The test system of assay [9] is Mus musculus. Briefly: Antiinflammatory activity in C57BL/6 mouse assessed as inhibition of zymosan-induced arthritis score at 10 mg/kg, ip administered 1 hr prior to zymosan challenge measured at 6 to 24 hrs by hematoxylin and eosin staining-based optical microscopy. Type of assay: functional, organism-based. The essentials:
as §2

For assay [10], the system named is Mus musculus. Briefly: Antiinflammatory activity in C57BL/6 mouse assessed as inhibition of zymosan-induced IL6 production in cell-free supernatant of knee joint synovial washes at 10 mg/kg, ip administered 1 hr prior to zymosan challenge measured at 6 to 24 hrs by sandwich ELISA method. Type of assay: functional, organism-based. In a few lines:
(§3)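 Male C57BL/6 mice (18−22 g), fasted overnight, dosed orally (in filtered water, 200 μL) or i.p. 1 h before i.a. zymosan (500 μg in 25 μL saline) into left knee; contralateral knee got vehicle. Synovial cavity washed twice with 150 μL PBS/10 mM EDTA at 6 and 24 h; washes spun 400g 10 min, 4 °C. Cytokines measured by sandwich ELISA, LTB4/PGE2 by EIA (pg/mL); six mice/group, two experiments.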

The subject of assay [11] is Mus musculus. Briefly: Antiinflammatory activity in C57BL/6 mouse assessed as inhibition of zymosan-induced TNFalpha production in cell-free supernatant of knee joint synovial washes at 10 mg/kg, ip administered 1 hr prior to zymosan challenge measured at 6 to 24 hrs by sandwich ELISA method. It counts as functional, organism-based. In a few lines: as §3
Assay [12] has as its system Mus musculus. Briefly: Antiinflammatory activity in C57BL/6 mouse assessed as inhibition of zymosan-induced IL-1beta production in cell-free supernatant of knee joint synovial washes at 10 mg/kg, ip administered 1 hr prior to zymosan challenge measured at 6 to 24 hrs by sandwich ELISA method. It counts as functional, organism-based. The essentials:
as §3

Assay [13] has as its system Mus musculus. Briefly: Antiinflammatory activity in C57BL/6 mouse assessed as inhibition of zymosan-induced CXCL1/KC production in cell-free supernatant of knee joint synovial washes at 10 mg/kg, ip administered 1 hr prior to zymosan challenge measured at 6 to 24 hrs by sandwich ELISA method. It counts as functional, organism-based. In a few lines:
as §3

The subject of assay [14] is Mus musculus. Briefly: Antiinflammatory activity in C57BL/6 mouse assessed as inhibition of zymosan-induced PGE2 production in cell-free supernatant of knee joint synovial washes at 10 mg/kg, ip administered 1 hr prior to zymosan challenge measured at 6 to 24 hrs by immunosorbent assay. It counts as functional, organism-based. The essentials:
as §3

Assay [15] relates to Mus musculus. Briefly: Antiinflammatory activity in C57BL/6 mouse assessed as inhibition of zymosan-induced LTB4 production in cell-free supernatant of knee joint synovial washes at 10 mg/kg, ip administered 1 hr prior to zymosan challenge measured at 6 to 24 hrs by immunosorbent assay. Type of assay: functional, organism-based. The essentials:
as §3

Assay [16] has as its system Neutrophil. Briefly: Antiinflammatory activity in C57BL/6 mouse neutrophils assessed as inhibition of CXCL1/KC-induced neutrophil chemotaxis at 50 nM preincubated for 1 hr followed by CXCL1/KC-induction measured after 1 hr by Wright-Giemsa staining-based light microscopic method. It counts as functional, cell-based. The essentials:
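Bone marrow neutrophils from C57BL/6 femurs, purified on a 65%/72% Percoll gradient (~85−90% purity). 10^5 cells preincubated 1 h with compound or medium, then placed in a 48-well Boyden chamber over CXCL-1/KC (250 nM) across a 5 μm polycarbonate filter, 60 min at 37 °C, 5% CO2. Filter Wright-Giemsa stained; migrated cells counted in 15 fields; quadruplicate wells.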

Assay [17] has as its system J774.A1. Briefly: Antiinflammatory activity in mouse J774A.1 cells assessed as inhibition of zymosan and IFNgamma-induced IL6 production in cell-free supernatant at 1 uM preincubated for 1 hr followed by zymosan and IFNgamma addition measured after 24 hrs by sandwich ELISA. It counts as functional, cell-based. The essentials: (§4)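 J774A.1 macrophages (1 × 10^5/well, RPMI/10% FBS) adhered 24 h, preincubated 1 h with compound (0.1−10 μM) or dexamethasone (1 μM), then stimulated with zymosan (10 μg per 10^5 cells) and/or IFN-γ (25 U/mL) for 24 h. Supernatant IL-6 by sandwich ELISA; nitrite by Griess reaction at 540 nm. Quadruplicate wells, two experiments.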

The test system of assay [18] is J774.A1. Briefly: Antiinflammatory activity in mouse J774A.1 cells assessed as inhibition of zymosan and IFNgamma-induced COX2 expression at 1 uM preincubated for 1 hr followed by zymosan and IFNgamma addition measured after 24 hrs by Western blot analysis. Type of assay: functional, cell-based. In a few lines:
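J774A.1 cells in six-well plates pretreated 1 h (0.1−10 μM) before zymosan (10 μg per 10^5 cells) and/or IFN-γ (25 U/mL) for 24 h. Lysates (Tris/NaCl/MgCl2/0.5% NP40 with protease inhibitors); 30 μg protein run on 7.5% SDS-PAGE, transferred to PVDF, probed for COX-2, iNOS and α-tubulin.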

Assay [19] has as its system J774.A1. Briefly: Antiinflammatory activity in mouse J774A.1 cells assessed as inhibition of zymosan and IFNgamma-induced nitric oxide production at 1 uM preincubated for 1 hr followed by zymosan and IFNgamma addition measured after 24 hrs by colorimetric Griess test. Type of assay: functional, cell-based. The essentials: as §4

Take `C[C@@H]1C[C@H]2[C@@H]3CCC4=CC(=O)C=C[C@]4(C)[C@@]3(F)[C@@H](O)C[C@]2(C)[C@@]1(O)C(=O)CO` [DEXAMETHASONE]: the inhibition in vivo at 10 mg/kg in assay [1] stood at 42%; in assay [2], 48%. The inhibition result in assay [3], in assay [4], in assay [5], in [6], in assay [7] and in assay [8] was “Active” throughout. In addition, the inhibition entry in assay [9], in [10], in [11], in assay [12], in [13] and in [14] was “Active” each time. For the same compound, the inhibition result in assay [15], in assay [16], in [17], in [18] and in assay [19] was “Active” in each case.
